Source: PubChem BioAssay
An excerpt weighted towards active compounds, which were near 4% of everything screened.
GPR7 antagonist: GPR7 receptor antagonists, primary screen, cell-based, fluorescence, single concentration. Neuropeptides B/W receptor type 1 (Homo sapiens), P48145. GPR7-expressing cells, fluorescence antagonist assay. inhibition, % at 4.4 µM. 1.1% of 290,000 active. AID 1861, 2009; in the data active means inhibition above about 16%, passing the limit was not always enough;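 further: cells stimulated with the agonist NPW; 0% = agonist with vehicle and 100% = vehicle without agonist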
TAAR1 antagonist: human TAAR1 antagonists, primary screen, Fluo-8 calcium fluorescence, CHO RD-HGA16 cells; antagonist; inhibition, % at 3 µM; 1.5% of 360,000 active; AID 624466, 2012;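 active means inhibition above a per-plate cutoff, the mean inhibition of test compounds on that plate plus 3 SD, cut at about 49% in these data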;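 further: 0% = DMSO plus EC80 beta-PEA response and 100% = DMSO alone without agonist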
Target sequence (Q96RJ0 whole entry, looked up): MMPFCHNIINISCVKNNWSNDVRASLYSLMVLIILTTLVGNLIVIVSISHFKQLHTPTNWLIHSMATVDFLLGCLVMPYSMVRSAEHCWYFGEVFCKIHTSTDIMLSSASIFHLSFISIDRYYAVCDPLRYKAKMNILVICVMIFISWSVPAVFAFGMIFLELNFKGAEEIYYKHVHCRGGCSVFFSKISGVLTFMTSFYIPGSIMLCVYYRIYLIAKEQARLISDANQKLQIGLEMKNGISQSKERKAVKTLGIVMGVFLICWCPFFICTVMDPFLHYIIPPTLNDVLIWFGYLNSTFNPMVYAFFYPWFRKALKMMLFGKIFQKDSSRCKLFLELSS
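test system = CHO RD-HGA16 cells bearing hTAAR1 | replication = singlicate | controls = DMSO-only wells and EC80 β-PEA-stimulated wells | reagent = EC80 β-phenethylamine stimulus | read-out basis = percent inhibition of PEA-evoked calcium signal, max/basal emission ratio | schedule = seeding 17-24 h prior, 75-min 37 °C, 30-min RT dye loading | signal = kinetic Fluo-8 calcium fluorescence measurement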
MPTP block: mitochondrial permeability transition pore inhibitors, primary screen, biochemical, isolated mouse mitochondria, absorbance; Ca2+ swelling absorbance, 30 min; inhibition, % at 10 µM; 1.4% of 360,000 active;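 active means inhibition of 50% or more, scaled per plate between neutral and stimulator controls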;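 further: 0% = DMSO wells given calcium and 100% = 1 mM EGTA wells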
TAAR1 ag: human TAAR1 agonists, primary screen, Fluo-8 calcium fluorescence, CHO RD-HGA16 cells. Trace amine-associated receptor 1 (Homo sapiens), Q96RJ0. activation, % at 3 µM. vehicle wells 0%, saturating PEA agonist 100%. 0.99% of 360,000 active;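 active means activation above the mean activation of all test compounds in the run plus 3 SD, cut at about 38% in these data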
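System: CHO RD-HGA16 cells carrying human TAAR1 plus Gα16; Incubation: 17-24 h seeding, 75 min 37 °C dye, 30 min RT; Measured by: Fluo-8 fluorescence, 5 s baseline then 140 s kinetic read; Control set: DMSO and PEA EC100; Replication: single well for each compound.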
DAGLB inh: DAGLB lipase inhibitors, primary screen, biochemical, fluorescence, HTS; HEK293T DAGLB membrane lysate, EnzChek fluorogenic substrate; inhibition, % at 5.17 µM; AID 504411, 2011; 0.059% of 340,000 active; Diacylglycerol lipase-beta (Homo sapiens), Q8NCG7; in the data active means inhibition above about 34%;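 further: 0% = enzyme with vehicle and 100% = wells lacking enzyme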
TAAR1 ag confirm: human TAAR1 agonists, retest of hits, confirmation, Fluo-8 calcium fluorescence, CHO RD-HGA16 cells; activation, % at 3 µM; AID 651783, 2012; 82% of 2,400 active; shares compounds with TAAR1 ag; scaled: DMSO 0%, maximal phenethylamine 100%;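 active means activation above a cutoff set at the run's mean compound activation plus 3 SD, cut at about 39% in these data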
Ga16 ag counter: nonselective calcium mobilization agonists, CHO-Ga16 cells, counter-screen for hTAAR1 agonist project, cell-based, fluorescence, CHO-Ga16 parental line; Fluo-8 calcium fluorescence; normalized to maximal ATP response, DMSO zero; 50% of 2,400 active; activation, % at 3 µM; shares compounds with TAAR1 ag;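 active means activation above the run cutoff, the mean activation over all tested wells plus 3 SD, cut at about 12% in these data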;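 further: 0% = DMSO wells and 100% = maximal ATP response on the peak over basal ratio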
TAAR1 desens: TAAR1 desensitization by agonist hits, confirmation, counter-screen for TAAR1 agonist project, cell-based, fluorescence, tachyphylaxis | shares compounds with TAAR1 ag | inhibition, % at 3 µM | 46% of 2,400 active | CHO RD-HGA16 hTAAR1, Fluo-8 calcium, beta-PEA response inhibition;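 active means inhibition above the run cutoff, the mean inhibition of all test compounds plus 3 SD, cut at about 49% in these data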;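 further: beta-PEA stimulus applied at its EC80; loss of beta-PEA calcium signal after compound pretreatment read as receptor desensitization; 0% = DMSO with beta-PEA at EC80 and 100% = DMSO alone without agonist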
Ga16 antag count: inhibition of ATP-evoked calcium response in CHO-Ga16 cells, counter-screen for TAAR1 agonist project, cell-based, fluorescence; 39% of 2,400 active; CHO-Ga16 ATP-induced calcium, Fluo-8 fluorescence; shares compounds with TAAR1 ag; inhibition, % at 3 µM;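 active means inhibition above the plate's mean compound inhibition plus 3 SD, computed per plate, cut at about 22% in these data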;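 further: 0% = EC80 ATP with DMSO and 100% = DMSO wells without ATP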
* marks the source's active call; other numbers are inactive results; x = not tested or not shown.

SMILES	GPR7 antagonist	TAAR1 antagonist	MPTP block	TAAR1 ag	DAGLB inh	TAAR1 ag confirm	Ga16 ag counter	TAAR1 desens	Ga16 antag count
COc1ccc(OC)c(CCNC(=O)Cc2ccc(NC(=O)C3=C(C)OCCS3)cc2)c1	x	-14	0	-1	-3	x	x	x	x
O=C(c1cc(-c2ccc(O)cc2)on1)N1CCc2ccccc2C1	-4	33	1	72*	-5	91*	17*	67*	11
CNc1nc(NCc2ccccc2)c2ccccc2n1	-5	5	5	25	-2	x	x	x	x
COc1cccc(Nc2ncnc3sccc23)c1	-4	-2	0	0	0	x	x	x	x
CCCCN1Cc2ccccc2Oc2cc(Br)ccc2S1(=O)=O	x	-1	-1	49*	-11	69*	55*	19	18
COc1ccc(CNCCc2ccccc2)cc1OCC(N)=O	-13	-3	-2	52*	2	75*	1	22	-3
COc1ccc(/C=N/n2c(-c3ccco3)nc3ccccc3c2=O)cc1	-8	13	0	5	2	x	x	x	x
OC(c1cccc(CN2CCCCC2)c1)c1ncc(-c2cccc3ccccc23)[nH]1 (centres undefined)	x	-16	1	10	x	x	x	x	x
COc1ccc(OC)c(/C=C2\NC(=O)NC2=O)c1	-2	-18	0	5	-2	x	x	x	x
O=C(NCc1cccnc1)c1ccc(NC(=O)c2ccc(Br)cc2)cc1	-6	4	1	57*	-2	58*	8	28	18
COc1ccc(OCC(O)Cn2c(=N)n(CCN3CCOCC3)c3ccccc32)cc1 (centres undefined)	-9	5	-1	7	0	x	x	x	x
COCCNc1nc(NCc2ccccc2OC)c2sccc2n1	x	3	1	2	x	x	x	x	x
Cn1c(C(=O)OCC(=O)NCCc2ccccc2)cc2sccc21	-4	48	1	98*	-5	10	1	4	1
CC(C)CC(NC(=O)C(CC(C)C)NC(=O)OC(C)(C)C)C(=O)O (centres undefined)	-9	-6	0	12	1	x	x	x	x
O=C(O)[C@H]1CCCC[C@H]1C(=O)NCCc1ccccc1	-15	85*	-2	85*	3	97*	5	92*	5
C=CCN=C1NC(c2cccc(F)c2)C(C(=O)OC)=C(C)N1Cc1cccc(C(F)(F)F)c1 (centres undefined)	x	92*	x	107*	x	89*	55*	92*	73*
Cc1ccc(F)cc1NC(=O)Nc1cc(C(C)(C)C)nn1C	-3	-18	2	-1	3	x	x	x	x
Cc1[nH]n(-c2ccc([N+](=O)[O-])cc2)c(=O)c1C=NCC1CCCO1 (centres undefined)	-3	-12	-2	0	x	x	x	x	x
CC(C)(C)C(=O)Nc1ccccc1C(=O)Nc1cccnc1	-8	-18	-1	-1	-1	x	x	x	x
Cn1c(=O)cc(NCCc2ccccc2)[nH]c1=O	1	17	-2	69*	-5	74*	1	45	7
COc1ccc(Nc2c(-c3ccc(F)cc3)nc3nc(C)cc(C)n23)cc1	x	-8	0	-3	x	x	x	x	x
O=C(COC(=O)CNS(=O)(=O)c1cccc(F)c1)NCCc1ccccc1	x	-11	-2	5	4	x	x	x	x
